High-throughput results (PubChem BioAssay)
Compounds with a hit are over-represented: about 2.4% of the library has one in this group of screens.
MC4R antag cAMP = blocks human MC4R cAMP signaling. AID 540295. 360,000 tested, 0.48% active. inhibition, % at 6.5 µM. P32245. MC4R-expressing cells, MTII-stimulated cAMP, LANCE TR-FRET;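 active = inhibition above its plate's cutoff, the mean of tested wells on that plate plus 3 SD, cut at about 29% in these data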;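 also: 0% = Melanotan II alone and 100% = Melanotan II plus saturating MCL0020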
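System: U2OS cells stably expressing human melanocortin 4 receptor (MC4R). Reagent: Melanotan II challenge after compound preincubation. Doses: 6.5 µM. Times: 30-min compound, 1-h challenge, 1-h detection, room temperature. Measured by: TR-FRET with Eu-cAMP and labeled anti-cAMP, 671 nm. Replicates: singlicate.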
OPRM1-OPRD1 inv = mu-delta opioid heterodimer inverse agonism. inhibition, % at 9.3 µM. P35372+P41143. cell-based MOR-DOR heterodimer luminescence. 340,000 tested, 0.21% active; in the data active = inhibition above about 22%, passing the limit was not always enough;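 also: 0% = cells with DMSO and 100% = wells without cells with DMSO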
MOR-DOR ag-1 = agonists of human mu-delta opioid receptor heterodimerization | AID 504326 | 340,000 tested, 0.3% active | activation, % at 9.3 µM | cells, OPRM1-OPRD1 heterodimerization, luminescence;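 also: 0% = vehicle-treated cells and 100% = reference agonist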
HTR5A ag ctr = activates human HTR5A in OPRM1-OPRD1 agonist counter-screen; P47898; HTR5A agonist assay, luminescence, cell-based; AID 504692; 340,000 tested, 0.61% active; activation, % at 9.3 µM; in the data active = activation mostly above about 9.5%, no sharp cut-off; inactive = mostly below about 7.6%;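 also: 0% = cells with vehicle only and 100% = reference agonist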
Target sequence (P47898 whole entry, looked up): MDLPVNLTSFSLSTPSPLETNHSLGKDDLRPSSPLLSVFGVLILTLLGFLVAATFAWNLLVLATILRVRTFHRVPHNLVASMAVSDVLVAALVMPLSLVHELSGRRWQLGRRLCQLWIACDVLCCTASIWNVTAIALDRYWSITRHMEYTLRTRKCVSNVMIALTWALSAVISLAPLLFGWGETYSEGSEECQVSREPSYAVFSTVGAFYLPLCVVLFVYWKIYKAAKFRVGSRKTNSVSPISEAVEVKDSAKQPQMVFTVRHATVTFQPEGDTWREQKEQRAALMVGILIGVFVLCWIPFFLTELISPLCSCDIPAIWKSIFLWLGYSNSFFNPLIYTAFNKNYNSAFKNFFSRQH
HTR5A inv ctr = HTR5A inverse agonism, opioid heterodimer counter-screen; 340,000 tested, 0.083% active; HTR5A cell line, luminescence; P47898; inhibition, % at 9.3 µM; in the data active = inhibition mostly above about 23%, no sharp cut-off; inactive = mostly below about 18%;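 also: 0% = cells with DMSO and 100% = no-cell wells with DMSO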
MC4R ag barr = human MC4R agonism via beta-arrestin; P32245; U2OS MC4R beta-arrestin complementation, luminescence; percent of melanotan II response, DMSO zero; activation, % at 8.9 µM; 360,000 tested, 0.98% active; AID 540308;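 active = activation above a per-plate cutoff, the mean activation of sample wells on that plate plus 3 SD, cut at about 8% in these data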
MOR-DOR ag-2 = opioid heterodimer agonism, HTR5A counter-screen | shares compounds with HTR5A ag ctr | U2OS counter-screen cells, complementation luminescence, 3 h | activation, % at 9.3 µM | 800 tested, 13% active
HTR5A ag confirm = HTR5A (human) agonism, confirmation. shares compounds with HTR5A ag ctr. AID 504915. HTR5A agonist cell assay, luminescence. activation, % at 9.3 µM. 800 tested, 17% active; in the data active = activation above about 17%;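 also: 0% = cells with vehicle only and 100% = full reference agonist response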
Starred values were filed as active, the others as inactive; . = no result given. Rule as the data show it, unless noted: active = activation above about 18%; inactive = the rest.

SMILES	MC4R antag cAMP	OPRM1-OPRD1 inv	MOR-DOR ag-1	HTR5A ag ctr	HTR5A inv ctr	MC4R ag barr	MOR-DOR ag-2	HTR5A ag confirm
Cc1ccc(NC(=O)Cn2cnc(C(=O)Nc3ccc(C)c(C)c3)n2)cc1C	7	9	-2	3	-9	-1	.	.
O=S(=O)(NNc1ncc(C(F)(F)F)cc1Cl)c1ccc(F)cc1F	12	-9	2	11	-28	-3	.	.
CCCC1=Nc2cc(C(=O)NCCN3CCOCC3)ccc2Sc2ccc(C)cc21	2	-3	1	9	1	-3	.	.
CCOc1ccc2nc(NC(=O)Nc3ccccc3)sc2c1	-9	-21	3	20*	-55	2	4	0
O=C(CSc1nc2ccccc2c(=O)[nH]1)c1ccc(O)cc1O	1	-21	4	16*	-5	3	1	2
Cc1ccccc1/C=N/Nc1ncnc2nc[nH]c12	-8	13	-2	14*	8	5	28*	3
COc1cccc(NC(=S)N2CCCN(Cc3ccc(F)cc3)C2)c1	-3	0	0	33*	-14	2	4	26*
CNCCOc1ccccc1-c1ccccc1	4	-7	1	-4	-14	-1	.	.
CCc1nccn1CCC(=O)NC1CC(C)(C)Cc2c1cnn2-c1cccc(F)c1 (stereo not drawn)	-4	14	-3	-4	9	-2	.	.
COC(=O)CC1C(=O)NCCN1C(=O)CSc1nc2ccccc2c(=O)n1CC(C)C (stereo not drawn)	7	11	-2	1	-3	0	.	.
C=CCN1C(c2ccccc2)=CS/C1=C(\C#N)c1nnc2n1CCCCC2	5	13	-2	4	-22	0	.	.
O=C(COC(=O)c1ccccc1[N+](=O)[O-])NNC(=O)c1cccs1	22	7	-1	16*	-3	-3	0	0
COc1ccc(C2CC(c3ccc4ccccc4c3)=NN2C(=O)CN2C(=O)CCC2=O)cc1 (stereo not drawn)	3	13	-3	4	-10	0	.	.
CC(=O)N1CCN(c2cc(N3CCCC3)c(F)cc2[N+](=O)[O-])CC1	-4	7	-2	0	1	0	.	.
Cc1ccc(-n2c(O)c(C=NC3CCS(=O)(=O)C3)c3ccccc3c2=O)cc1C (stereo not drawn)	2	5	-1	15*	-34	-3	4	-4
COc1ccc(-c2cc(C(=O)OCC(=O)c3ccc(C)c([N+](=O)[O-])c3)c3ccccc3n2)cc1	1	12	-2	-1	-26	-1	.	.
COc1ccc(C(=O)Nc2ccc(S(=O)(=O)Nc3cc(C)nc(C)n3)cc2)cc1	17	6	-1	2	-7	-1	.	.
C/C(=N\NC(=O)CNc1cccc(C)c1)c1ccc(Br)s1	-1	2	0	25*	-131	1	3	34*
O=C(c1ccco1)N1CCN(C(=O)c2ccc(-c3cccc(C(F)(F)F)c3)o2)CC1	7	9	-1	35*	-92	-1	0	23*
O=C(O/N=C(\c1ccccc1)c1ccccn1)c1cccc2ccccc12	3	-9	2	39*	-97	-1	133*	4
CC(C)C(=O)N1CCCC1(C)C(=O)Nc1cccc(Oc2ccccc2)c1 (stereo not drawn)	2	.	.	.	.	-2	.	.
O=C(O)c1nccnc1C(=O)NCCc1c[nH]c2ccccc12	3	18	-3	16*	-5	1	0	12
O=C(O/N=C1/CCSc2ccccc21)c1ccccc1	4	-6	1	23*	-64	-2	4	10
CCc1cc2ccccc2nc1SCC(=O)Nc1cc(C)on1	1	-15	3	26*	-14	5	3	4
COc1ccc(C(=O)OCC(=O)N2CCCCC2)cc1[N+](=O)[O-]	4	5	-1	3	-7	-2	.	.
SMILES	MC4R antag cAMP	OPRM1-OPRD1 inv	MOR-DOR ag-1	HTR5A ag ctr	HTR5A inv ctr	MC4R ag barr	MOR-DOR ag-2	HTR5A ag confirm
O=C(COc1ccc(C(=S)N2CCC(Cc3ccccc3)CC2)cc1)N1CCOCC1	5	4	-1	15*	-43	-2	5	3
COC(=O)C1=C(C)N(CCc2c[nH]c3ccc(OC)cc23)C(=O)C1	10	-3	1	17*	-32	2	3	42*
O=C(N/N=C/c1ccc(Br)cc1)c1ccc(NC(=O)c2ccccc2)cc1	10	8	-2	2	-26	-1	.	.
COc1ccc(-c2cc3cc(F)ccc3cn2)cc1	5	-30	5	24*	-65	0	22*	-1
CCc1nc2ccc(C(=O)N3CCN(C(C)=O)CC3)cn2c1N(CC)C(=O)NCCc1ccccc1	1	.	.	.	.	-2	.	.
COc1cccc(N2CCN(Cc3ccco3)CC2)c1	5	7	-1	15*	-43	-1	1	-6
COc1cc(/C=C2\SC(=O)N(CCN)C2=O)ccc1OS(=O)(=O)c1cc(C)ccc1C	5	-42	9	22*	-64	5	19*	15
CCOc1cc(S(=O)(=O)N2CCCCCC2)ccc1F	0	-4	1	20*	-15	0	2	4
CCc1nc2ccc(C(=O)N3CCN(c4ccccc4)CC3)cn2c1N(CCC(C)C)CCN(C)C	3	.	.	.	.	2	.	.
CC(NCCCOc1cccc2ccccc12)c1ccccc1 (stereo not drawn)	0	-68	14	15*	-58	6	43*	2
CC1(C)C(c2cccs2)=NC(c2ccccc2)N1O (stereo not drawn)	-1	14	-3	5	-14	-2	.	.
c1ccc2c(c1)nc(N1CCOCC1)c1ccccc12	3	-14	3	19*	4	-1	4	3
COC(=O)c1cc(-c2c[nH]c3ccccc23)n[nH]1	0	7	-2	30*	-160	0	10	0
COc1cc(CCNc2ccc3nnc(-c4ccccc4)n3n2)cc(OC)c1OC	-35	6	-1	17*	-51	0	0	3
